Data: ChEMBL document CHEMBL3351721, “Cyclic adenosine 5'-diphosphate ribose analogs without a "southern" ribose inhibit ADP-ribosyl cyclase-hydrolase CD38” (J Med Chem, 2014)

Assays:
[1] = molecular target: T1, ADP-ribosyl cyclase/cyclic ADP-ribose hydrolase 1 (Homo sapiens, UniProt P28907); assay: Drug metabolism assessed as human CD38 catalytic domain-mediated compound hydrolysis at 1 mM by RP-HPLC method; type: ADME; conditions: 1000 µM
T1 sequence (P28907 whole entry): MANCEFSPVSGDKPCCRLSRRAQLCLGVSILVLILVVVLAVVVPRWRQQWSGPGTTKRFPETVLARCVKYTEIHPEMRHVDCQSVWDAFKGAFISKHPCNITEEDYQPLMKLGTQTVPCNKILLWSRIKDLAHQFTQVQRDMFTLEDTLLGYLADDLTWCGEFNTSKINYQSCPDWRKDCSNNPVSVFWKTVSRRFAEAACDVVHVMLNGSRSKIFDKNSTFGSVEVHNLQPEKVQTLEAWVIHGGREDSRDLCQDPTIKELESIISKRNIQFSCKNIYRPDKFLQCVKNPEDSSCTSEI
Procedure, shortened: (§1)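 Human CD38 catalytic domain diluted in 20 mM Tris-HCl pH 8 to 4 mg/mL or 1 μg/mL, added to inhibitor (1 mM final) at room temperature; no-enzyme control run in parallel. At time points, aliquots diluted 20-fold in water and analysed by RP-HPLC: isocratic elution, 1 mL/min, ion-pair buffer 0.17% cetrimide and 45% phosphate buffer (pH 6.4) in MeOH, photodiode array detection 210–350 nm.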

[2] = molecular target: T1, ADP-ribosyl cyclase/cyclic ADP-ribose hydrolase 1; assay: Drug metabolism assessed as human CD38 catalytic domain-mediated compound hydrolysis at 1 mM using 1 ug/mL CD38 by RP-HPLC method; type: ADME; conditions: 1000 µM; procedure, shortened: as §1
[3] = molecular target: T1, ADP-ribosyl cyclase/cyclic ADP-ribose hydrolase 1; assay: Inhibition of human CD38 catalytic domain assessed as reduction in cADPR hydrolysis incubated for 10 mins by fluorimetric cycling assay
[4] = molecular target: T1, ADP-ribosyl cyclase/cyclic ADP-ribose hydrolase 1; assay: Drug metabolism assessed as human CD38 catalytic domain-mediated compound hydrolysis at 1 mM using 4 mg/mL CD38 by RP-HPLC method; type: ADME; conditions: 1000 µM; procedure, shortened: as §1
[5] = Retention time of the compound using 1 mM 8-NH2-N9-butyl-cIDPR in presence of human CD38 catalytic domain by RP-HPLC method; type: physicochemical; procedure, shortened: as §1
[6] = molecular target: T1, ADP-ribosyl cyclase/cyclic ADP-ribose hydrolase 1; assay: Drug level assessed as human CD38 catalytic domain-mediated compound formation using 1 mM 8-NH2-N9-butyl-cIDPR by RP-HPLC method; type: ADME; procedure, shortened: as §1
[7] = molecular target: T1, ADP-ribosyl cyclase/cyclic ADP-ribose hydrolase 1; assay: Drug metabolism assessed as human CD38 catalytic domain-mediated compound hydrolysis by measuring 8-NH2-N9-butyl-IDPR level at 1 mM by RP-HPLC method; type: ADME; conditions: 1000 µM; procedure, shortened: as §1
[8] = Retention time of the compound at 1 mM in presence of human CD38 catalytic domain by RP-HPLC method; type: physicochemical; conditions: 1000 µM; procedure, shortened: as §1

Row | SMILES | Drug metabolism [1] | Drug metabolism [2] | Drug metabolism [4] | also measured
1 | O=c1c2nc(Br)n3c2ncn1[C@@H]1O[C@H](COP(=O)(O)OP(=O)(O)OCCCC3)[C@@H](O)[C@H]1O | metabolite_detected |  |  | 
2 | O=c1c2ncn3c2ncn1[C@@H]1O[C@H](COP(=O)(O)OP(=O)(O)OC[C@H]2O[C@@H]3[C@H](O)[C@@H]2O)[C@@H](O)[C@H]1O | metabolite_detected | metabolite_notdetected | metabolite_detected | IC50 [3]: 276 µM
3 | Nc1nc2c(=O)[nH]cnc2n1CCCCOP(=O)(O)OP(=O)(O)OC[C@H]1OC(O)[C@H](O)[C@@H]1O (some centres not stated) |  |  |  | Retention_time [5]: 10.6 min; Drug metabolism [6]: metabolite_detected
4 | Nc1nc2c(=O)n3cnc2n1CCCCOP(=O)(O)OP(=O)(O)OC[C@H]1O[C@@H]3[C@H](O)[C@@H]1O |  | metabolite_notdetected | metabolite_detected | Drug metabolism [7]: metabolite_detected; Retention_time [8]: 9.1 min
5 | O=c1c2ncn3c2ncn1[C@@H]1O[C@H](COP(=O)(O)OP(=O)(O)OCCCC3)[C@@H](O)[C@H]1O | metabolite_detected |  |  | 
